Assay results published in ChEMBL document CHEMBL3045292, “Synthesis and herbicidal activity of 2-(7-fluoro-3-oxo- 3,4-dihydro-2H-benzo[b][1,4]oxazin-6-yl)isoindoline-1,3-diones” (J Agric Food Chem, 2005).

Columns and labels:
[1] = tested on: Digitaria sanguinalis; experiment: Herbicidal activity against crabgrass Digitaria sanguinalis(hairy crabgrass) assessed as weed growth inhibition at post-emergence treatment […]; format: functional, organism-based
Procedure, shortened: (§1)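 Pot-grown plants in the greenhouse, in clay soil (pH 6.5, 1.6% organic matter, 37.3% clay, CEC 12.1 cmol/kg). Compound was made up as a 100 g/L emulsified concentrate (DMF, Tween-80), diluted in water and sprayed at 75 g ai/ha. Pre-emergence spraying was 24 h after sowing; post-emergence at two-leaf (dicots) or one-leaf (monocots) stage. Untreated and DMF controls. Percent growth inhibition scored visually 15 days post-treatment.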

[2] = tested on: Abutilon theophrasti; experiment: Herbicidal activity against Abutilon theophrasti (velvetleaf) assessed as weed growth inhibition at post-emergence treatment […]; format: functional, organism-based; procedure, shortened: as §1
[3] = tested on: Setaria viridis; experiment: Herbicidal activity against Setaria viridis (green foxtail) assessed as weed growth inhibition at 75 g/ha post-emergence treatment […]; format: functional; conditions: read-out: GI; procedure, shortened: as §1
[4] = tested on: Echinochloa crus-galli; experiment: Herbicidal activity against Echinochloa crus-galli (barnyard grass) (barnyard grass) assessed as weed growth inhibition at 75 g/ha post-emergence treatment […]; format: functional; conditions: read-out: GI; procedure, shortened: as §1
[5] = tested on: Digitaria sanguinalis; experiment: Herbicidal activity against crabgrass Digitaria sanguinalis(hairy crabgrass) assessed as weed growth inhibition at 75 g/ha post-emergence treatment […]; format: functional; conditions: read-out: GI; procedure, shortened: as §1
[6] = tested on: Amaranthus blitum; experiment: Herbicidal activity against Amaranthus blitum assessed as weed growth inhibition at 75 g/ha post-emergence treatment […]; format: functional; conditions: read-out: GI; procedure, shortened: as §1
[7] = tested on: Chenopodium album; experiment: Herbicidal activity against fat hen Chenopodium album assessed as weed growth inhibition at 75 g/ha post-emergence treatment […]; format: functional; conditions: read-out: GI; procedure, shortened: as §1
[8] = tested on: Abutilon theophrasti; experiment: Herbicidal activity against Abutilon theophrasti (velvetleaf) assessed as weed growth inhibition at 75 g/ha post-emergence treatment […]; format: functional; conditions: read-out: GI; procedure, shortened: as §1
[9] = tested on: Setaria viridis; experiment: Herbicidal activity against Setaria viridis (green foxtail) assessed as weed growth inhibition at 75 g/ha pre-emergence treatment […]; format: functional; conditions: read-out: GI; procedure, shortened: as §1
[10] = tested on: Echinochloa crus-galli; experiment: Herbicidal activity against Echinochloa crus-galli (barnyard grass) (barnyard grass) assessed as weed growth inhibition at 75 g/ha pre-emergence treatment […]; format: functional; conditions: read-out: GI; procedure, shortened: as §1
[11] = tested on: Digitaria sanguinalis; experiment: Herbicidal activity against crabgrass Digitaria sanguinalis(hairy crabgrass) assessed as weed growth inhibition at 75 g/ha pre-emergence treatment […]; format: functional; conditions: read-out: GI; procedure, shortened: as §1
[12] = tested on: Amaranthus blitum; experiment: Herbicidal activity against Amaranthus blitum assessed as weed growth inhibition at 75 g/ha pre-emergence treatment […]; format: functional; conditions: read-out: GI; procedure, shortened: as §1
[13] = tested on: Chenopodium album; experiment: Herbicidal activity against fat hen Chenopodium album assessed as weed growth inhibition at 75 g/ha pre-emergence treatment […]; format: functional; conditions: read-out: GI; procedure, shortened: as §1
[14] = tested on: Abutilon theophrasti; experiment: Herbicidal activity against Abutilon theophrasti (velvetleaf) assessed as weed growth inhibition at 75 g/ha pre-emergence treatment […]; format: functional; conditions: read-out: GI; procedure, shortened: as §1

SMILES	IC50 [1] [g/ha]	IC50 [2] [g/ha]	inhibition of growth at 75 g/ha [3] [%]	inhibition of growth at 75 g/ha [4] [%]	inhibition of growth at 75 g/ha [5] [%]	inhibition of growth at 75 g/ha [6] [%]	inhibition of growth at 75 g/ha [7] [%]	inhibition of growth at 75 g/ha [8] [%]	inhibition of growth at 75 g/ha [9] [%]	inhibition of growth at 75 g/ha [10] [%]	inhibition of growth at 75 g/ha [11] [%]	inhibition of growth at 75 g/ha [12] [%]	inhibition of growth at 75 g/ha [13] [%]	inhibition of growth at 75 g/ha [14] [%]
O=C1COc2cc(F)c(N3C(=O)c4ccccc4C3=O)cc2N1CC#CBr	314	121	< 50	< 50	< 50	< 50	< 50	< 50	< 50	< 50	< 50	< 50	< 50	< 50
O=C1COc2cc(F)c(N3C(=O)c4ccccc4C3=O)cc2N1CC#CI	68	3.9	50	< 50	50	> 80	> 80	> 80	50	< 50	> 80	> 80	> 80	> 80
CN1C(=O)COc2cc(F)c(N3C(=O)c4cccc(F)c4C3=O)cc21	> 1800	45	< 50	< 50	< 50	> 80	> 80	> 80	< 50	< 50	< 50	50	50	50
C#CCN1C(=O)C(C)Oc2cc(F)c(N3C(=O)c4ccccc4C3=O)cc21 (stereo not given)	161	7.5	< 50	< 50	< 50	> 80	> 80	> 80	< 50	< 50	< 50	> 80	> 80	> 80
C#CCN1C(=O)C(C)Oc2cc(F)c(N3C(=O)c4ccc(C)cc4C3=O)cc21 (stereo not given)	393	18	< 50	< 50	< 50	> 80	> 80	> 80	< 50	< 50	< 50	> 80	> 80	> 80
C#CCN1C(=O)COc2cc(F)c(N3C(=O)c4cccc(F)c4C3=O)cc21	20	23	> 80	> 80	> 80	> 80	> 80	> 80	> 80	> 80	> 80	> 80	> 80	> 80
O=C1COc2cc(F)c(N3C(=O)C4=C(CCCC4)C3=O)cc2N1CC#CI	3.8	2.3	> 80	> 80	> 80	> 80	> 80	> 80	> 80	> 80	> 80	> 80	> 80	> 80
Cc1ccc2c(c1)C(=O)N(c1cc3c(cc1F)OC(C)C(=O)N3CC#CI)C2=O (stereo not given)	> 1800	30	< 50	< 50	< 50	> 80	> 80	> 80	< 50	< 50	< 50	> 80	> 80	> 80
C#CCN1C(=O)COc2cc(F)c(N3C(=O)c4cccc([N+](=O)[O-])c4C3=O)cc21	210	300	< 50	< 50	< 50	< 50	< 50	< 50	< 50	< 50	< 50	< 50	< 50	< 50
CC1Oc2cc(F)c(N3C(=O)c4ccccc4C3=O)cc2N(CC#CI)C1=O (stereo not given)	60	7.4	< 50	< 50	50	> 80	> 80	> 80	> 80	> 80	> 80	> 80	> 80	> 80
C#CCN1C(=O)COc2cc(F)c(N3C(=O)c4ccc(C)cc4C3=O)cc21	31	28	< 50	50	> 80	> 80	> 80	> 80	< 50	< 50	< 50	< 50	< 50	< 50
C#CCN1C(=O)C(C)Oc2cc(F)c(N3C(=O)c4cccc(F)c4C3=O)cc21 (stereo not given)	42	7.7	> 80	> 80	> 80	> 80	> 80	> 80	> 80	> 80	> 80	> 80	> 80	> 80
N#CCN1C(=O)COc2cc(F)c(N3C(=O)c4ccccc4C3=O)cc21	57	92	< 50	< 50	50	< 50	< 50	< 50	< 50	< 50	< 50	< 50	< 50	< 50
C#CCN1C(=O)COc2cc(F)c(N3C(=O)c4ccccc4C3=O)cc21	17	7.5	> 80	> 80	> 80	> 80	> 80	> 80	< 50	< 50	> 80	> 80	> 80	> 80
CC1Oc2cc(F)c(N3C(=O)c4cccc(F)c4C3=O)cc2N(CC#CI)C1=O (stereo not given)	238	7.5	< 50	< 50	< 50	> 80	> 80	> 80	< 50	< 50	< 50	> 80	> 80	> 80
